Experimental data: ChEMBL document CHEMBL1145301, “Synthesis and study of anti-inflammatory activity of some novel cyclophane amides” (2006)

Experiments:
Format in all cases: functional, Erythrocyte
[1] = Antiinflammatory activity assessed as prevention of hypotonicity-induced lysis of human RBC at 10 ug/ml
Outline: (§1)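 Human blood spun at 1500 rpm; packed cells washed in isotonic NaCl (0.85%, pH 7.2) and resuspended 10% v/v. Mixture: compound, 1 ml phosphate buffer (0.15 M, pH 7.4), 2 ml hypotonic NaCl (0.36%), 0.5 ml cell suspension; control used distilled water instead of hypotonic saline. Incubated 37 °C, 30 min, centrifuged; supernatant hemoglobin read at 500 nm.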

[2] = Antiinflammatory activity assessed as prevention of hypotonicity-induced lysis of human RBC at 50 ug/ml; outline: as §1
[3] = Antiinflammatory activity assessed as prevention of hypotonicity-induced lysis of human RBC at 100 ug/ml; outline: as §1
[4] = Antiinflammatory activity assessed as prevention of hypotonicity-induced lysis of human RBC at 200 ug/ml; outline: as §1

Row | SMILES | Activity [1] [%] | Activity [2] [%] | Activity [3] [%] | Activity [4] [%]
1 | Cc1cc2c(cc1C)COc1ccccc1C(=O)N(c1ccccc1)CCNC(=O)COc1ccccc1OCC(=O)NCCN(c1ccccc1)C(=O)c1ccccc1OC2 | 38.84 | 41.72 | 45.25 | 47.97
2 | Cc1cc2c(cc1C)COc1ccccc1C(=O)Nc1ccccc1SCc1ccc(cc1)-c1cccc(c1)-c1ccc(cc1)CSc1ccccc1NC(=O)c1ccccc1OC2 | 48.27 | 49.37 | 51.42 | 54.14
3 | Cc1cc2c(cc1C)COc1ccccc1C(=O)Nc1ccccc1SCCOc1ccc(cc1)NC(=O)c1ccccc1OC2 | 44.28 | 45.63 | 50.25 | 51.27
4 | Cc1cc2c(cc1C)COc1ccccc1C(=O)Nc1ccccc1SCc1ccc(cc1)-c1ccc(cc1)CSc1ccccc1NC(=O)c1ccccc1OC2 | 65.17 | 82.43 | 89.67 | 91
5 | Cc1cc2c(cc1C)COc1ccccc1C(=O)Nc1ccccc1SCc1ccc(cc1)NC(=O)c1ccccc1OC2 | 50.31 | 52.27 | 56.04 | 60.86
6 | O=C1CSc2ccccc2NC(=O)c2ccccc2OCc2ccccc2COc2ccccc2C(=O)Nc2ccccc2SCC(=O)Nc2ccccc2N1 | 40.53 | 42.6 | 48.72 | 49.65
7 | C[C@]12C=CC(=O)C=C1CC[C@@H]1[C@@H]2[C@@H](O)C[C@@]2(C)[C@H]1CC[C@]2(O)C(=O)CO [PREDNISOLONE] |  | 59.34 | 86.37 | 
